Test results taken from ChEMBL document CHEMBL1143000, “Application of the phosphoramidate ProTide approach to 4'-azidouridine confers sub-micromolar potency versus hepatitis C virus on an inactive nucleoside” (J Med Chem, 2007).

Columns and labels:
[1] = Cytotoxicity against in 2209-23 cells by WST assay; format: cell-based; conditions: human
Summary of the method: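 Cell viability read by WST assay in 2209-23 replicon cells (Huh-7 derived, stably carrying a genotype 1b bicistronic HCV replicon). CC50 is the concentration that reduces cell viability by 50%.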

[2] = test system: Hepatitis C virus; assay: Inhibition of HCV RNA replication in 2209-23 cells transfected with bicistronic HCV replicon; format: functional, Hepacivirus hominis
Summary of the method: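 Huh-7-derived 2209-23 cells stably carry a bicistronic genotype 1b HCV replicon with a renilla luciferase reporter. Replication is read as luciferase signal. EC50 is the concentration that reduces HCV replication by 50%.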

[3] = Inhibition of HCV NS5B570-Con1 RNA polymerase; design: species or system Hepacivirus hominis
Summary of the method: (§1)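 Recombinant HCV genotype 1b NS5B truncated at residue 570, from strain Con1 or strain BK. RNA synthesis was run primer-independently on HCV genome-derived cIRES RNA template. Read-out was incorporation of radiolabeled UMP into acid-insoluble RNA product.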

[4] = Inhibition of HCV NS5B570n-BK RNA polymerase; design: species or system Hepacivirus hominis; summary of the method: as §1

Compound `[N-]=[N+]=N[C@]1(COP(=O)(NCC(=O)OCc2ccccc2)Oc2ccccc2)O[C@@H](n2ccc(=O)[nH]c2=O)[C@@H](O)[C@H]1O` (some centres not stated) has a CC50 [1] greater than 100 µM and an EC50 ([2]; Hepatitis C virus) of 1.6 µM.
Work on `CCOC(=O)CCNP(=O)(OC[C@@]1(N=[N+]=[N-])O[C@@H](n2ccc(=O)[nH]c2=O)[C@@H](O)[C@H]1O)Oc1ccccc1` (some centres not stated) yielded a CC50 [1] greater than 100 µM and an EC50 ([2]; Hepatitis C virus) greater than 100 µM.
`[N-]=[N+]=N[C@]1(COP(=O)(O)OP(=O)(O)OP(=O)(O)O)O[C@@H](n2ccc(=O)[nH]c2=O)[C@@H](O)[C@H]1O` showed an IC50 [3] of 0.22 µM and an IC50 [4] of 0.23 µM.
For `C[C@H](NP(=O)(OC[C@@]1(N=[N+]=[N-])O[C@@H](n2ccc(=O)[nH]c2=O)[C@@H](O)[C@H]1O)Oc1ccccc1)C(=O)OC(C)(C)C` (some centres not stated), the CC50 [1] was greater than 100 µM and the EC50 ([2]; Hepatitis C virus) was 5.1 µM.
Compound `CCC(C)OC(=O)[C@H](C)NP(=O)(OC[C@@]1(N=[N+]=[N-])O[C@@H](n2ccc(=O)[nH]c2=O)[C@@H](O)[C@H]1O)Oc1ccccc1` (some centres not stated) has a CC50 [1] greater than 100 µM and an EC50 ([2]; Hepatitis C virus) of 0.63 µM.
For `CC(C)(NP(=O)(OC[C@@]1(N=[N+]=[N-])O[C@@H](n2ccc(=O)[nH]c2=O)[C@@H](O)[C@H]1O)Oc1ccccc1)C(=O)OCc1ccccc1` (some centres not stated), the CC50 [1] was greater than 100 µM and the EC50 ([2]; Hepatitis C virus) was 3.4 µM.
Work on `CCOC(=O)CN(C)P(=O)(OC[C@@]1(N=[N+]=[N-])O[C@@H](n2ccc(=O)[nH]c2=O)[C@@H](O)[C@H]1O)Oc1ccccc1` (some centres not stated) yielded a CC50 [1] greater than 100 µM and an EC50 ([2]; Hepatitis C virus) greater than 100 µM.
Work on `CC(C)OC(=O)[C@H](C)NP(=O)(OC[C@@]1(N=[N+]=[N-])O[C@@H](n2ccc(=O)[nH]c2=O)[C@@H](O)[C@H]1O)Oc1ccccc1` (some centres not stated) yielded a CC50 [1] greater than 100 µM and an EC50 ([2]; Hepatitis C virus) of 0.77 µM.
For `CCOC(=O)[C@H](Cc1ccccc1)NP(=O)(OC[C@@]1(N=[N+]=[N-])O[C@@H](n2ccc(=O)[nH]c2=O)[C@@H](O)[C@H]1O)Oc1ccccc1` (some centres not stated), the CC50 [1] was greater than 100 µM and the EC50 ([2]; Hepatitis C virus) was 1.37 µM.
`CCOC(=O)[C@@H]1CCCN1P(=O)(OC[C@@]1(N=[N+]=[N-])O[C@@H](n2ccc(=O)[nH]c2=O)[C@@H](O)[C@H]1O)Oc1ccccc1` (some centres not stated) showed a CC50 [1] greater than 100 µM and an EC50 ([2]; Hepatitis C virus) of 6 µM.
In the case of `CCOC(=O)[C@H](CC(C)C)NP(=O)(OC[C@@]1(N=[N+]=[N-])O[C@@H](n2ccc(=O)[nH]c2=O)[C@@H](O)[C@H]1O)Oc1ccccc1` (some centres not stated), the CC50 [1] is reported as greater than 100 µM and the EC50 ([2]; Hepatitis C virus) is reported as 2.3 µM.
In the case of `CCCCOC(=O)[C@H](C)NP(=O)(OC[C@@]1(N=[N+]=[N-])O[C@@H](n2ccc(=O)[nH]c2=O)[C@@H](O)[C@H]1O)Oc1ccccc1` (some centres not stated), the CC50 [1] is reported as greater than 100 µM and the EC50 ([2]; Hepatitis C virus) is reported as 1.2 µM.
In the case of `CCOC(=O)C1(NP(=O)(OC[C@@]2(N=[N+]=[N-])O[C@@H](n3ccc(=O)[nH]c3=O)[C@@H](O)[C@H]2O)Oc2ccccc2)CCCC1` (some centres not stated), the CC50 [1] is reported as greater than 100 µM and the EC50 ([2]; Hepatitis C virus) is reported as greater than 100 µM.
Compound `[N-]=[N+]=N[C@]1(COP(=O)(NC2(C(=O)OCc3ccccc3)CCCC2)Oc2ccccc2)O[C@@H](n2ccc(=O)[nH]c2=O)[C@@H](O)[C@H]1O` (some centres not stated) has a CC50 [1] greater than 100 µM and an EC50 ([2]; Hepatitis C virus) of less than 100 µM.
In the case of `C[C@@H](NP(=O)(OC[C@@]1(N=[N+]=[N-])O[C@@H](n2ccc(=O)[nH]c2=O)[C@@H](O)[C@H]1O)Oc1ccccc1)C(=O)OCc1ccccc1` (some centres not stated), the CC50 [1] is reported as greater than 100 µM and the EC50 ([2]; Hepatitis C virus) is reported as 1.2 µM.
Compound `[N-]=[N+]=N[C@]1(COP(=O)(N[C@@H](Cc2ccccc2)C(=O)OCc2ccccc2)Oc2ccccc2)O[C@@H](n2ccc(=O)[nH]c2=O)[C@@H](O)[C@H]1O` (some centres not stated) has a CC50 [1] greater than 100 µM and an EC50 ([2]; Hepatitis C virus) of less than 100 µM.
In the case of `COC(=O)[C@H](C)NP(=O)(OC[C@@]1(N=[N+]=[N-])O[C@@H](n2ccc(=O)[nH]c2=O)[C@@H](O)[C@H]1O)Oc1ccccc1` (some centres not stated), the CC50 [1] is reported as greater than 100 µM and the EC50 ([2]; Hepatitis C virus) is reported as 3.1 µM.
`[N-]=[N+]=N[C@]1(CO)O[C@@H](n2ccc(=O)[nH]c2=O)[C@@H](O)[C@H]1O` gave a CC50 [1] greater than 100 µM and an EC50 ([2]; Hepatitis C virus) greater than 100 µM.
`CCOC(=O)[C@H](CCSC)NP(=O)(OC[C@@]1(N=[N+]=[N-])O[C@@H](n2ccc(=O)[nH]c2=O)[C@@H](O)[C@H]1O)Oc1ccccc1` (some centres not stated) showed a CC50 [1] greater than 100 µM and an EC50 ([2]; Hepatitis C virus) of 14 µM.
`[N-]=[N+]=N[C@]1(COP(=O)(O)OP(=O)(O)OP(=O)(O)O)O[C@@H](n2ccc(N)nc2=O)[C@@H](O)[C@H]1O` showed an IC50 [3] of 0.32 µM and an IC50 [4] of 0.29 µM.
`CCOC(=O)[C@H](C)NP(=O)(OC[C@@]1(N=[N+]=[N-])O[C@@H](n2ccc(=O)[nH]c2=O)[C@@H](O)[C@H]1O)Oc1ccccc1` (some centres not stated) gave a CC50 [1] greater than 100 µM and an EC50 ([2]; Hepatitis C virus) of 1.3 µM.
In the case of `CCOC(=O)C(C)(C)NP(=O)(OC[C@@]1(N=[N+]=[N-])O[C@@H](n2ccc(=O)[nH]c2=O)[C@@H](O)[C@H]1O)Oc1ccccc1` (some centres not stated), the CC50 [1] is reported as greater than 100 µM and the EC50 ([2]; Hepatitis C virus) is reported as 10.3 µM.
Compound `C[C@H](NP(=O)(OC[C@@]1(N=[N+]=[N-])O[C@@H](n2ccc(=O)[nH]c2=O)[C@@H](O)[C@H]1O)Oc1ccccc1)C(=O)OCc1ccccc1` (some centres not stated) has a CC50 [1] greater than 100 µM and an EC50 ([2]; Hepatitis C virus) of 0.61 µM.
In the case of `CC(C)[C@H](NP(=O)(OC[C@@]1(N=[N+]=[N-])O[C@@H](n2ccc(=O)[nH]c2=O)[C@@H](O)[C@H]1O)Oc1ccccc1)C(=O)OCc1ccccc1` (some centres not stated), the CC50 [1] is reported as greater than 100 µM and the EC50 ([2]; Hepatitis C virus) is reported as less than 100 µM.
`C[C@H](NP(=O)(OC[C@@]1(N=[N+]=[N-])O[C@@H](n2ccc(=O)[nH]c2=O)[C@@H](O)[C@H]1O)Oc1cccc2ccccc12)C(=O)OCc1ccccc1` (some centres not stated) [listing 1 of 3 here] showed an EC50 [2] of 0.22 µM.
Work on `C[C@H](NP(=O)(OC[C@@]1(N=[N+]=[N-])O[C@@H](n2ccc(=O)[nH]c2=O)[C@@H](O)[C@H]1O)Oc1cccc2ccccc12)C(=O)OCc1ccccc1` (some centres not stated) [listing 2 of 3 here] yielded an EC50 [2] of 0.39 µM.
`C[C@H](NP(=O)(OC[C@@]1(N=[N+]=[N-])O[C@@H](n2ccc(=O)[nH]c2=O)[C@@H](O)[C@H]1O)Oc1cccc2ccccc12)C(=O)OCc1ccccc1` (some centres not stated) [listing 3 of 3 here] gave a CC50 [1] greater than 100 µM and an EC50 ([2]; Hepatitis C virus) of 0.43 µM.
